In brackets after ≈: the same amount, converted by molar mass.
Legend:
[1] = Clearance in rat liver microsomes assessed as drug turnover level at 1 uM incubated for 30 mins in presence of NADPH; type: ADME, Microsome; conditions: read-out: CLH
Method in brief: (§1)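 Parent compound at 1 µM incubated with liver microsomes (0.25 mg/mL) in 66.7 mM potassium phosphate with 1 mM NADPH, 37 °C, 30 min; % turnover measured by LC/MS.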

[2] = Clearance in human liver microsomes assessed as drug turnover level at 1 uM incubated for 30 mins in presence of NADPH; type: ADME, Microsome; conditions: read-out: CLH; method in brief: as §1
[3] = Clearance in Sprague-Dawley rat at 0.5 mg/kg, iv by LC-MS method; type: ADME, organism-based; conditions: in vivo
Method in brief: (§2)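 Male Sprague-Dawley rats, two animals per study, dosed IV at 0.5 mg/kg as a solution in 100% DMSO. Unbound clearance calculated as total clearance divided by rat plasma fraction unbound (CLu = CL/fu).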

[4] = Unbound clearance in Sprague-Dawley rat at 0.5 mg/kg, iv by LC-MS method; type: ADME, organism-based; conditions: in vivo; method in brief: as §2
[5] = Aqueous equilibrium solubility at room temperature after 72 hrs at pH 7.4 by HPLC; type: physicochemical; conditions: buffer
[6] = Apparent permeability in LLC-PK1 cells by LC-MS method; type: ADME, cell-based, Sus scrofa; conditions: pig
Method in brief: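 Passive permeability across LLCPK1 monolayers; apparent permeability (Papp) obtained by mass balance with LC/MS quantitation.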

[7] = Oral bioavailability in Sprague-Dawley rat at 2 mg/kg by LC-MS method; type: ADME, organism-based; conditions: in vivo

| Structure (SMILES) | microsomal CLint at 1 µM [1] [µL/min/mg] | microsomal CLint at 1 µM [2] [µL/min/mg] | clearance [3] [mL/min/kg] | CL free [4] [mL/min/kg] | solubility thermodynamic at 72 h [5] [µg/mL] | Papp [6] [×10⁻⁶ cm/s] | bioavailability [7] [%] |
| --- | --- | --- | --- | --- | --- | --- | --- |
| C[C@H](Nc1ncnc(N)c1C#N)c1nc2ccc(F)cc2c(C(N)=O)c1-c1ccccc1 | < 14 | < 14 | 10 |  |  |  |  |
| C[C@H](Nc1ncnc2[nH]cnc12)c1cc2ccc(F)cc2nc1-c1ccccn1 [AMG-319] | < 14 | < 14 | 5 | 45 | > 200 | 30 | 54 |
| CC(Nc1ncnc(N)c1C#N)c1nc2ccc(F)cc2c(C(=O)N2CCNCC2)c1-c1ccccn1 (racemic) | 17 | 24 |  |  |  |  |  |
| C[C@H](Nc1ncnc(N)c1C#N)c1nc2ccc(F)cc2c(C(=O)N2CCNCC2)c1-c1ccccc1 | 50 | 82 | 15 | 1000 |  |  |  |
| C[C@H](Nc1ncnc(N)c1C#N)c1nc2ccc(F)cc2c(-c2ccccn2)c1-c1ccccn1 | 16 | 47 |  |  |  |  |  |
| C[C@H](Nc1ncnc(N)c1C#N)c1nc2ccc(F)cc2c(C(=O)N(C)C)c1-c1ccccc1 | 426 | 198 |  |  |  |  |  |
| C[C@H](Nc1ncnc(N)c1C#N)c1nc2ccc(F)cc2c(C(=O)N2CCS(=O)(=O)CC2)c1-c1ccccc1 | 78 | 62 |  |  |  |  |  |
| C[C@H](Nc1ncnc(N)c1C#N)c1nc2ccc(F)cc2c(C(=O)N2CC(O)C2)c1-c1ccccc1 | 49 | 40 |  |  |  |  |  |
| CNC(=O)c1c(-c2ccccc2)c([C@H](C)Nc2ncnc(N)c2C#N)nc2ccc(F)cc12 | 15 | < 14 | 8.33 | 75 |  |  |  |
| CC(C)NC(=O)c1c(-c2ccccc2)c([C@H](C)Nc2ncnc(N)c2C#N)nc2ccc(F)cc12 | < 14 | 51 |  |  |  |  |  |

Next, values leading:

| microsomal CLint at 1 µM [1] [µL/min/mg] | microsomal CLint at 1 µM [2] [µL/min/mg] | clearance [3] [mL/min/kg] | CL free [4] [mL/min/kg] | solubility thermodynamic at 72 h [5] [µg/mL] | Papp [6] [×10⁻⁶ cm/s] | bioavailability [7] [%] | Structure (SMILES) |
| --- | --- | --- | --- | --- | --- | --- | --- |
| < 14 | 33 | 16.7 | 468 |  |  |  | CNCCNC(=O)c1c(-c2ccccn2)c([C@H](C)Nc2ncnc(N)c2C#N)nc2ccc(F)cc12 |
| < 14 | 22 |  |  |  |  |  | CCNC(=O)c1c(-c2ccccc2)c([C@H](C)Nc2ncnc(N)c2C#N)nc2ccc(F)cc12 |
| < 14 | < 14 |  |  |  |  |  | CNCCNC(=O)c1c(-c2ccccc2)c([C@H](C)Nc2ncnc(N)c2C#N)nc2ccc(F)cc12 |
| < 14 | < 14 | 3.33 | 102 |  |  |  | CCNC(=O)c1c(-c2ccccn2)c([C@H](C)Nc2ncnc(N)c2C#N)nc2ccc(F)cc12 |
| < 14 | < 14 | 11.7 | 67 | 200 (≈ 452 µM) | 8 | 29 | CNC(=O)c1c(-c2ccccn2)c([C@H](C)Nc2ncnc(N)c2C#N)nc2cccc(F)c12 |
| < 14 | < 14 |  |  |  |  |  | CC(Nc1ncnc(N)c1C#N)c1nc2ccc(F)cc2c(C(=O)N2CC(O)C2)c1-c1ccccn1 (racemic) |
| < 14 | < 14 | 8.33 | 38.3 | 200 (≈ 452 µM) | 14.6 | 70 | CNC(=O)c1c(-c2ccccn2)c([C@H](C)Nc2ncnc(N)c2C#N)nc2ccc(F)cc12 |

Source: ChEMBL document CHEMBL4428047 (J Med Chem, 2016)
